Laboratory results: ChEMBL document CHEMBL1208681, “Synthesis and antitumor activities of novel 1,4-disubstituted phthalazine derivatives” (Eur J Med Chem, 2010)

What was measured:
A549 [1] = test: Cytotoxicity against human A549 cells after 72 hrs by MTT assay; type: functional, cell-based
Outline: (§1)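 Cells grown in MEM with 10% FBS. About 4 × 10^3 cells per well were seeded and held 24 h at 37 °C in 5% CO2. Compounds were added at the indicated final concentrations for 72 h. MTT was added to 5 µg/mL final for 4 h at 37 °C. Formazan was dissolved in DMSO and read at 492 nm against 630 nm reference. Each line was tested twice; IC50 is the mean of two determinations.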

HT-29 [2] = test: Cytotoxicity against human HT-29 cells after 72 hrs by MTT assay; type: functional, cell-based; outline: as §1
MDA-MB-231 [3] = test: Cytotoxicity against human MDA-MB-231 cells after 72 hrs by MTT assay; type: functional, cell-based; conditions: MDA-MB-231, 72 h; outline: as §1
A549 [4] = test: Ratio of IC50 for compound to IC50 for PTK-787 for human A549 cells; type: functional
HT-29 [5] = test: Ratio of IC50 for compound to IC50 for PTK-787 for human HT-29 cells; type: functional
MDA-MB-231 [6] = test: Ratio of IC50 for compound to IC50 for PTK-787 for human MDA-MB-231 cells; type: functional
[7] = Homo sapiens, HT-29, 72 h, read-out: IC50
[8] = Homo sapiens, A549, 72 h, read-out: IC50

For `Cc1ccccc1NC(=O)CN1CCN(c2nnc(Cc3ccccc3)c3ccccc23)CC1`, the IC50 (A549 [1]; a549) was “Not Active”, the IC50 (HT-29 [2]; [7]) was 113 µM and the IC50 (MDA-MB-231 [3]) was 17.3 µM.

For `Cc1ccc(F)cc1NC(=O)CN1CCN(c2nnc(Cc3ccccc3)c3ccccc23)CC1`, the IC50 (A549 [1]; a549) was “Not Active”, the IC50 (HT-29 [2]; [7]) was 170 µM and the IC50 (MDA-MB-231 [3]) was 19.2 µM.

For `O=C(CN1CCN(c2nnc(Cc3ccncc3)c3ccccc23)CC1)Nc1ccc(F)c(C(F)(F)F)c1`, the IC50 (A549 [1]; [8]) was 16 µM, the IC50 (HT-29 [2]; [7]) was 1.11 µM and the IC50 (MDA-MB-231 [3]) was 0.0019 µM.

`O=C(CN1CCN(c2nnc(Cc3ccncc3)c3ccccc23)CC1)Nc1cc(C(F)(F)F)ccc1Cl` gave an IC50 (A549 [1]; [8]) of 1.85 µM, an IC50 (HT-29 [2]; [7]) of 4.81 µM and an IC50 (MDA-MB-231 [3]) of 0.0037 µM.

For `COc1ccc(NC(=O)CN2CCN(c3nnc(Cc4ccncc4)c4ccccc34)CC2)cc1OC`, the IC50 (A549 [1]; [8]) was 26.5 µM, the IC50 (HT-29 [2]; [7]) was 40.1 µM and the IC50 (MDA-MB-231 [3]) was 0.1 µM.

For `O=C(CN1CCN(c2nnc(Cc3ccncc3)c3ccccc23)CC1)Nc1cccc(Br)c1`, the IC50 (A549 [1]; [8]) was 1.53 µM, the IC50 (HT-29 [2]; [7]) was 1.35 µM and the IC50 (MDA-MB-231 [3]) was 0.0017 µM.

With `O=C(CN1CCN(c2nnc(Cc3ccccc3)c3ccccc23)CC1)Nc1cccc(Br)c1` the IC50 (A549 [1]; a549) was “Not Active”, the IC50 (HT-29 [2]; [7]) was 13.4 µM and the IC50 (MDA-MB-231 [3]) was 3.88 µM.

`O=C(CN1CCN(c2nnc(Cc3ccncc3)c3ccccc23)CC1)Nc1ccc(F)c(Cl)c1` was tested, and the IC50 (A549 [1]; [8]) was 12.3 µM, the IC50 (HT-29 [2]; [7]) was 0.88 µM and the IC50 (MDA-MB-231 [3]) was 0.004 µM.

For `Cc1ccc(NC(=O)CN2CCN(c3nnc(Cc4ccncc4)c4ccccc34)CC2)c(C)c1`, the IC50 (A549 [1]; [8]) was 45 µM, the IC50 (HT-29 [2]; [7]) was 1.93 µM and the IC50 (MDA-MB-231 [3]) was 0.24 µM.

`O=C(CN1CCN(c2nnc(Cc3ccncc3)c3ccccc23)CC1)Nc1cccc(F)c1` was tested, and the IC50 (A549 [1]; [8]) was 4.6 µM, the IC50 (HT-29 [2]; [7]) was 6.13 µM and the IC50 (MDA-MB-231 [3]) was 0.0044 µM.

For `O=C(CN1CCN(c2nnc(Cc3ccccc3)c3ccccc23)CC1)Nc1ccc(Br)cc1`, the IC50 (A549 [1]; [8]) was 2 µM, the IC50 (HT-29 [2]; [7]) was 60.2 µM and the IC50 (MDA-MB-231 [3]) was 12.4 µM.

In the case of `O=C(CN1CCN(c2nnc(Cc3ccncc3)c3ccccc23)CC1)Nc1ccc(F)c(F)c1`, the Ratio IC50 (A549 [4]) is reported as 5.6, the Ratio IC50 (HT-29 [5]) is reported as 10.8 and the “Ratio IC50” value (MDA-MB-231 [6]) is reported as 69000. The IC50 (A549 [1]; [8]) was 3.79 µM, the IC50 (HT-29 [2]; [7]) was 2.32 µM and the IC50 (MDA-MB-231 [3]) was 0.00084 µM.

`O=C(CN1CCN(c2nnc(Cc3ccccc3)c3ccccc23)CC1)Nc1c(F)cccc1F` gave an IC50 (A549 [1]; [8]) of 84.5 µM, an IC50 (HT-29 [2]; [7]) of 19.7 µM and an IC50 (MDA-MB-231 [3]) of 5.49 µM.

Compound `Cc1cccc(Cl)c1NC(=O)CN1CCN(c2nnc(Cc3ccncc3)c3ccccc23)CC1` has an IC50 (A549 [1]; [8]) of 7.19 µM, an IC50 (HT-29 [2]; [7]) of 22.6 µM and an IC50 (MDA-MB-231 [3]) of 2.67 µM.

In the case of `COc1ccc(NC(=O)CN2CCN(c3nnc(Cc4ccccc4)c4ccccc34)CC2)cc1OC`, the IC50 (A549 [1]; a549) is reported as “Not Active”, the IC50 (HT-29 [2]; [7]) is reported as 145 µM and the IC50 (MDA-MB-231 [3]) is reported as 32.2 µM.

With `O=C(CN1CCN(c2nnc(Cc3ccccc3)c3ccccc23)CC1)Nc1ccc(F)c(F)c1` the IC50 (A549 [1]; [8]) was 10.1 µM, the IC50 (HT-29 [2]; [7]) was 9.51 µM and the IC50 (MDA-MB-231 [3]) was 2.75 µM.

With `Cc1ccc(NC(=O)CN2CCN(c3nnc(Cc4ccccc4)c4ccccc34)CC2)c(C)c1` the IC50 (A549 [1]; a549) was “Not Active”, the IC50 (HT-29 [2]; ht-29) was “Not Active” and the IC50 (MDA-MB-231 [3]) was 180 µM.

Compound `O=C(CN1CCN(c2nnc(Cc3ccccc3)c3ccccc23)CC1)Nc1ccc(F)c(C(F)(F)F)c1` has an IC50 (A549 [1]; [8]) of 2.48 µM, an IC50 (HT-29 [2]; [7]) of 4.59 µM and an IC50 (MDA-MB-231 [3]) of 0.76 µM.

For `O=C(CN1CCN(c2nnc(Cc3ccncc3)c3ccccc23)CC1)Nc1c(F)cccc1F`, the IC50 (A549 [1]; [8]) was 54.4 µM, the IC50 (HT-29 [2]; [7]) was 28.7 µM and the IC50 (MDA-MB-231 [3]) was 1.9 µM.

`Cc1ccc(F)cc1NC(=O)CN1CCN(c2nnc(Cc3ccncc3)c3ccccc23)CC1` was tested, and the IC50 (A549 [1]; [8]) was 38.9 µM, the IC50 (HT-29 [2]; [7]) was 0.47 µM and the IC50 (MDA-MB-231 [3]) was 0.0064 µM.

With `O=C(CN1CCN(c2nnc(Cc3ccccc3)c3ccccc23)CC1)Nc1cccc(F)c1` the IC50 (A549 [1]; [8]) was 130 µM, the IC50 (HT-29 [2]; [7]) was 95 µM and the IC50 (MDA-MB-231 [3]) was 3.73 µM.

With `Cc1cccc(Cl)c1NC(=O)CN1CCN(c2nnc(Cc3ccccc3)c3ccccc23)CC1` the IC50 (A549 [1]; [8]) was 7.42 µM, the IC50 (HT-29 [2]; [7]) was 53.6 µM and the IC50 (MDA-MB-231 [3]) was 3.92 µM.

For `Clc1ccc(Nc2nnc(Cc3ccncc3)c3ccccc23)cc1` [VATALANIB], the IC50 (A549 [1]; [8]) was 21.2 µM, the IC50 (HT-29 [2]; [7]) was 22.1 µM and the IC50 (MDA-MB-231 [3]) was 57.7 µM.

Compound `O=C(CN1CCN(c2nnc(Cc3ccncc3)c3ccccc23)CC1)Nc1ccc(Br)cc1` has an IC50 (A549 [1]; [8]) of 2.71 µM, an IC50 (HT-29 [2]; [7]) of 1.99 µM and an IC50 (MDA-MB-231 [3]) of 0.019 µM.

For `O=C(CN1CCN(c2nnc(Cc3ccccc3)c3ccccc23)CC1)Nc1ccc(F)c(Cl)c1`, the IC50 (A549 [1]; a549) was “Not Active”, the IC50 (HT-29 [2]; [7]) was 13.3 µM and the IC50 (MDA-MB-231 [3]) was 7.36 µM.

In the case of `O=C(CN1CCN(c2nnc(Cc3ccccc3)c3ccccc23)CC1)Nc1cc(C(F)(F)F)ccc1Cl`, the IC50 (A549 [1]; [8]) is reported as 89 µM, the IC50 (HT-29 [2]; [7]) is reported as 66.8 µM and the IC50 (MDA-MB-231 [3]) is reported as 19.5 µM.

`Cc1ccccc1NC(=O)CN1CCN(c2nnc(Cc3ccncc3)c3ccccc23)CC1` gave an IC50 (A549 [1]; [8]) of 43.1 µM, an IC50 (HT-29 [2]; [7]) of 15 µM and an IC50 (MDA-MB-231 [3]) of 0.2 µM.
